High-throughput results: PubChem BioAssay, several laboratories
HNF4A DNA FP = change in binding of human HNF4A to DNA, primary screen, biochemical, fluorescence polarization, FITC-DNA; AID 1224865, 2016; 1 h; actives 0.3% (n = 360,000); activity change, % at 10 µM; Hepatocyte nuclear factor 4-alpha (Homo sapiens), P41235; in the data active = activity change above about 30%, passing the limit was not always enough
Target sequence (P41235 whole entry, looked up): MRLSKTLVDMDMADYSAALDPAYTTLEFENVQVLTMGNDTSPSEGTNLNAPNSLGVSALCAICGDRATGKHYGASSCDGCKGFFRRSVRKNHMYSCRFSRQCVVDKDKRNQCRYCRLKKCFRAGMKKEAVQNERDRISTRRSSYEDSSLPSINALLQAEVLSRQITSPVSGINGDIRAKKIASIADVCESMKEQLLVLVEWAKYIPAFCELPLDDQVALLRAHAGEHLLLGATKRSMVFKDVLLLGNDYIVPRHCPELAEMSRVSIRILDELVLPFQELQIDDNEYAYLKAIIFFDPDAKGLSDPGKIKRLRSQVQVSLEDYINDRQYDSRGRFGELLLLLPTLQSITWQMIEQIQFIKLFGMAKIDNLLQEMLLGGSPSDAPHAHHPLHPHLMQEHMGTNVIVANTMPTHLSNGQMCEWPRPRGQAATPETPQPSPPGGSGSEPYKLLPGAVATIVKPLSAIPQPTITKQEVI
TPT1 inh = Candida albicans TPT1 enzyme inhibitors, primary screen, biochemical, fluorescence polarization. tRNA 2'-phosphotransferase TPT1 (Candida albicans SC5314). recombinant caTPT1, FP RNA substrate dephosphorylation. inhibition, % at 5 µM. actives 0.81% (n = 300,000);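 active = inhibition above the mean of all tested compounds plus 3 SD, set per screening campaign, cut at about 24% in these data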
CSN deneddyl inh = inhibitors of CSN-mediated cullin deneddylation, primary screen, biochemical, fluorescence polarization, uHTS | COP9 signalosome complex subunit 5 (Homo sapiens), Q92905 | Purified CSN, SCF-Nedd8-OG deneddylation | inhibition, % at 12.5 µM | actives 0.38% (n = 360,000) | AID 651999, 2013;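 active = pattern-corrected inhibition above about 35%, with an unprinted fluorescence ratio check between 0.5 and 1.5, limit read from the data, passing the limit was not always enough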
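Assay system: purified human Csn5 enzyme expressed in HEK293T cells; measure: % inhibition; also added: SCFSkp2-Nedd8OG substrate at 10 nM final; technique: fluorescence polarization; times: reaction 90 min, room temperature; medium: Tris buffer pH 7.5, NaCl, DTT, Tween-20, trehalose, ovalbumin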
Rpn11 block = Rpn11 (PSMD14) deubiquitinase inhibitors, primary screen, biochemical, fluorescence polarization, uHTS. inhibition, % at 20 µM. AID 588493, 2011. human 26S proteasome, Ub4-pepOG fluorescence polarization; 20S core pre-blocked with epoxomicin. actives 0.59% (n = 360,000);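 active = inhibition at 20 µM, scaled to each plate's controls, above about 33%, limit read from the data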
caTPT1 confirm = Candida albicans TPT1 inhibitors, confirmation, biochemical, fluorescence polarization, triplicate | shares compounds with TPT1 inh | recombinant caTPT1, RNase T1 coupled | inhibition, % at 5 µM | actives 74% (n = 2,400) | AID 2149, 2009;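 active = inhibition above the primary screen limit, the mean inhibition of all tested compounds plus 3 SD, cut at about 25% in these data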
RNase T1 inh = RNase T1 inhibitors, counter-screen for TPT1 inhibitor project, biochemical, fluorescence polarization; inhibition, % at 5 µM; shares compounds with TPT1 inh; AID 2153, 2009; actives 83% (n = 2,400); RNase T1 cleavage, 1536-well;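 active = inhibition above the solvent-only control well mean plus 3 SD, limit set per screening run, cut at about 23% in these data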;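 also: inhibitors block cleavage so intact labeled substrate keeps polarization high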
Target sequence (P00651 whole entry, looked up): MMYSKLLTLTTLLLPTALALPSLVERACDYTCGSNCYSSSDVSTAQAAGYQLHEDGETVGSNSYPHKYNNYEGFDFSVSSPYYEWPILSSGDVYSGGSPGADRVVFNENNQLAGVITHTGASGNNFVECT
Of the large screens only hits and unclear results are named; the others gave an inactive call (follow-up assays come after a bar, where shown). Most compounds without a hit are left out; they make up all but 1.5% or so of the library.

COc1ccc(S(=O)(=O)NCc2cccnc2)cc1OC	HNF4A DNA FP 46
Cn1c(SCC(=O)NCC2CCCO2)nnc1-c1cccc(NC(=O)c2ccccc2F)c1 (centres undefined)	TPT1 inh 31.3 | caTPT1 confirm inactive | RNase T1 inh inactive
Cc1[nH]c2ccccc2c1/C=N/NC(=S)NC(C)C	TPT1 inh 25.4 | caTPT1 confirm 38.8 | RNase T1 inh 44.9
CCN(c1ccc(OC)cc1)S(=O)(=O)c1ccc2c(c1)CC(C)N2C(=O)C1CC1 (centres undefined)	none
COc1cc(/C=C2\SC(=Nc3ccccc3)N(CCc3c[nH]c4ccccc34)C2=O)ccc1OC(C)C(=O)O (centres undefined)	none
O=[N+]([O-])C(/C=C(\Cl)[N+](=O)[O-])=C1N(Cc2ccc(Cl)nc2)CCN1Cc1ccc(Cl)nc1	TPT1 inh 40.4 | caTPT1 confirm 50.7 | RNase T1 inh 70.4
O=C(C1=NN(c2ccccc2)C2C(=O)N(c3ccccc3Cl)C(=O)C12)c1ccccc1 (centres undefined)	TPT1 inh 31.4 | caTPT1 confirm 31.9 | RNase T1 inh 46.0
O=C1c2ccccc2S(=O)(=O)c2cc(N3CCC(C(=O)N4CCCCC4)CC3)ccc21	TPT1 inh 57.7 (no result: HNF4A DNA FP, CSN deneddyl inh, Rpn11 block) | caTPT1 confirm 78.3 | RNase T1 inh 87.8
NC(=O)c1c(NC(=O)C2c3ccccc3Oc3ccccc32)sc2c1CCCCC2	TPT1 inh 27 | caTPT1 confirm inactive | RNase T1 inh 22
O=C(N/N=C/c1c(O)n(-c2ccccc2Cl)c(=O)c2ccccc12)c1cccnc1	none (not shown: TPT1 inh, Rpn11 block)
COCCN1C(=O)Cc2c1nc(N)c1c(N)nc(N3CCN(c4ccc(F)cc4)CC3)c(C#N)c21	TPT1 inh 27.9
COC(=O)c1sccc1NC(=O)c1ccc2c(c1)OCO2	none
Cc1ccc(CNC(=O)CCc2cn(C)c3ccccc23)cc1	none
CCCNC(=O)c1cc(C2CCCN(C(=O)c3ccc(NC(C)=O)cc3)C2)on1 (centres undefined)	none (no result: TPT1 inh)
CC(=O)Nc1ccc(S(=O)(=O)Nc2nc3ccccc3nc2Nc2ccc(O)c(C(=O)O)c2)cc1	TPT1 inh 43.4 (not shown: Rpn11 block) | caTPT1 confirm 24.1 | RNase T1 inh 32.8
C/C(=N\NC(=O)c1c(C)nc2ccccn12)c1ccc(O)cc1O	TPT1 inh 35 | caTPT1 confirm 38 | RNase T1 inh 41
O=C(OCCN1C(=O)c2cccc3c(N4CCOCC4)ccc(c23)C1=O)c1ccccc1Cl	TPT1 inh 53.0 | caTPT1 confirm 63.2 | RNase T1 inh 69.7
Cc1ccc2c(-c3csc(N)n3)c[nH]c2c1	TPT1 inh 26.2 (no result: HNF4A DNA FP, CSN deneddyl inh, Rpn11 block) | caTPT1 confirm inactive | RNase T1 inh 26.6
NC(=O)c1c(NC(=O)C2COc3ccccc3O2)sc2c1CCN(Cc1ccccc1)C2 (centres undefined)	TPT1 inh 67 (not shown: Rpn11 block) | caTPT1 confirm 70 | RNase T1 inh 85
O=[N+]([O-])/C(C(=C(Cl)Cl)N1CCN(Cc2ccccc2)CC1)=C1\NCCN1Cc1ccc(Cl)nc1	none
O=C(C1=NN(c2ccccc2)C2C(=O)N(c3ccccc3)C(=O)C12)c1ccccc1 (centres undefined)	TPT1 inh 28.1 | caTPT1 confirm 31.6 | RNase T1 inh 44.7
CCOC(=O)Nc1cccc2c1-c1ccc([N+](=O)[O-])cc1C2=O	none (no result: TPT1 inh)
CCOC(=O)C1(CC2CCCCO2)CCN(C(=O)Nc2ccc3c(c2)OCO3)CC1 (centres undefined)	TPT1 inh 37.9 | caTPT1 confirm inactive | RNase T1 inh inactive
Cc1ccc(-c2nc3cccnc3s2)cc1NC(=O)c1ccco1	none
COC(=O)C1CN(C(=O)COc2cccc(C)c2C)c2ccccc2O1 (centres undefined)	none
CN(C)c1ccc(N=C/C=C2\N(C)c3ccccc3C2(C)C)cc1	none
COc1ccc(C2C(C(C)=O)=C(C)N=c3s/c(=C\c4cc(C)n(C)c4C)c(=O)n32)c(OC)c1 (centres undefined)	TPT1 inh 131.7 (not shown: Rpn11 block) | caTPT1 confirm 133.5 | RNase T1 inh 127.3
COC(=O)c1ccccc1-c1ccc(/C=C2\C(=O)N(c3ccccc3)N=C2c2ccccc2)o1	none
COc1ccc(-c2nc(/C=C3\C(C)=Nc4ccccc43)c(O)o2)cc1	TPT1 inh 94.7 (not shown: Rpn11 block) | caTPT1 confirm 105.5 | RNase T1 inh 112.3
CC(=O)Nc1ccc(/C=C2\Sc3ccccc3C2=O)cc1	TPT1 inh 35 | caTPT1 confirm 41 | RNase T1 inh 46
CCOC(=O)Cn1cnc2sc3c(c2c1=O)CCC3	TPT1 inh 35.9 | caTPT1 confirm inactive | RNase T1 inh 22.7
Nc1c(/C=C2/C=CC(=O)C(O)=C2)c(=O)nc2sc(CC(=O)N3CCCCC3)nn12	none (not shown: Rpn11 block)
COc1ccc(CNC(=O)CCC(=O)c2ccc(C)cc2)cc1OC	none
COc1ccc(CCN2Cc3c(cccc3[N+](=O)[O-])C2=O)cc1OC	TPT1 inh 29.6 | caTPT1 confirm inactive | RNase T1 inh inactive
O=C(N/N=C/c1c(O)n(Cc2ccccc2)c(=O)c2ccccc12)c1cccnc1	HNF4A DNA FP 42.4, TPT1 inh 106.2 (not shown: Rpn11 block) | caTPT1 confirm 116.9 | RNase T1 inh 119.7
COc1ccccc1Cc1c(-c2ccc(Cl)cc2)nc2c(Cl)cc(C(F)(F)F)cn12	none (no result: TPT1 inh, Rpn11 block)
O=C1NC(=S)SC1=C1CCCC1	TPT1 inh 28.3 | caTPT1 confirm inactive | RNase T1 inh 25.2
CN1c2ccccc2C(C)(C)C12C=Nc1c(cc(N3CCOCC3)c3ccccc13)O2 (centres undefined)	none (no result: TPT1 inh)
Cc1ccc2nc3n(c(=O)c2c1)-c1cc2ccccc2cc1C(=O)NC3CC(C)C (centres undefined)	none (no result: TPT1 inh)
COCCCNC(=O)N1c2ccccc2Sc2ccccc21	TPT1 inh 25 | caTPT1 confirm inactive | RNase T1 inh inactive
COc1ccc(Oc2cnc3ccccc3n2)cc1	TPT1 inh 66.2 | caTPT1 confirm inactive | RNase T1 inh inactive
CC(=O)Nc1cc(-c2ccc(F)cc2)cn2c(-c3ccc(S(C)(=O)=O)cc3)cnc12	none (no result: TPT1 inh)
O=C(N/N=C/c1c(O)ccc2ccccc12)c1ccc(CO)nc1	HNF4A DNA FP 42.3, TPT1 inh 82.5 (not shown: Rpn11 block) | caTPT1 confirm 90.8 | RNase T1 inh 93.3
CCCc1cc(C(F)(F)F)c(C#N)c(=O)[nH]1	none
C[C@H]1CN=C(N(C)C)N1CCC1CCCCC1	none
CC1=Nc2ccc(C)cc2/C1=C/c1c(N)n2nc(CC(=O)N3CCOCC3)sc2nc1=O	TPT1 inh 35.1 | caTPT1 confirm inactive | RNase T1 inh 36.3
CCOC(=O)c1c(NC(=O)Cn2c(C)nc3ccccc32)sc2c1CCC2	none
Cc1nc(C)c(C(=O)OCC(=O)Nc2ccc(C)c(C)c2)s1	none (no result: TPT1 inh)
COCCNCC(=O)Nc1ccc(OC(F)(F)F)cc1	TPT1 inh 61.6 | caTPT1 confirm inactive | RNase T1 inh inactive
